# ChEMBL document CHEMBL1156597, “Structure-activity relationship of kahalalide F synthetic analogues” (J Med Chem, 2008)
# Columns and labels:
# [1] = tested on: LoVo; test: Cytotoxicity against human doxorubicin resistant LoVo cells after 48 hrs by SRB assay; assay type: functional; conditions: for CC50: read-out: LC50 (the source's name)
# Method in brief: (§1)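 Cells grown in RPMI 1640 with 10% FBS and penicillin/streptomycin at 37 °C and 5% CO₂, trypsinized, then seeded at 5 × 10³/well. After 18 h drug-free attachment, samples in DMSO/EtOH/PBS (0.5:0.5:99) were added for 48 h continuous exposure. Cells were fixed with cold TCA (1 h, 4 °C) and stained with SRB (10 min). Tris-solubilized stain read at 490 nm. Triplicate wells, mean ± SD; GI₅₀ derived.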
# [2] = tested on: LoVo; test: Cytotoxicity against human LoVo cells after 48 hrs by SRB assay; assay type: functional; conditions: for CC50: read-out: LC50 (the source's name)
# [3] = Cytotoxicity against human IGROV-ET cells after 48 hrs by SRB assay; assay type: functional; conditions: for CC50: read-out: LC50 (the source's name); method in brief: as §1
# [4] = tested on: LNCaP; test: Cytotoxicity against human LNcaP cells after 48 hrs by SRB assay; assay type: functional; conditions: for CC50: read-out: LC50 (the source's name); method in brief: as §1
# [5] = tested on: HeLa; test: Cytotoxicity against human HeLa cells after 48 hrs by SRB assay; assay type: functional; conditions: for CC50: read-out: LC50 (the source's name); method in brief: as §1
# [6] = tested on: SK-BR-3; test: Cytotoxicity against human SKBR3 cells after 48 hrs by SRB assay; assay type: functional; conditions: SK-BR-3, 48 h; for GI50: read-out: GI50; for CC50: read-out: LC50 (the source's name); method in brief: as §1
# [7] = tested on: K562; test: Cytotoxicity against human K562 cells after 48 hrs by SRB assay; assay type: functional; conditions: K562, 48 h; for CC50: read-out: LC50 (the source's name); method in brief: as §1
# [8] = tested on: DU-145; test: Cytotoxicity against human DU145 cells after 48 hrs by SRB assay; assay type: functional, cell-based; conditions: Homo sapiens, DU-145, 48 h; for CC50: read-out: LC50 (the source's name); method in brief: as §1
# [9] = Cytotoxicity against human IGROV cells after 48 hrs by SRB assay; assay type: functional; conditions: for CC50: read-out: LC50 (the source's name); method in brief: as §1
# [10] = tested on: A549; test: Cytotoxicity against human A549 cells after 48 hrs by SRB assay; assay type: functional, cell-based; conditions: Homo sapiens, A549, 48 h; method in brief: as §1
# [11] = tested on: PANC-1; test: Cytotoxicity against human PANC1 cells after 48 hrs by SRB assay; assay type: functional; conditions: PANC-1, 48 h; for CC50: read-out: LC50 (the source's name); method in brief: as §1
# [12] = tested on: HT-29; test: Cytotoxicity against human HT29 cells after 48 hrs by SRB assay; assay type: functional, cell-based; conditions: Homo sapiens, HT-29, 48 h; for CC50: read-out: LC50 (the source's name); method in brief: as §1
# [13] = tested on: SK-MEL-28; test: Cytotoxicity against human SK-MEL-28 cells after 48 hrs by SRB assay; assay type: functional, cell-based; conditions: Homo sapiens, SK-MEL-28, 48 h; for CC50: read-out: LC50 (the source's name); method in brief: as §1
# [14] = Cytotoxicity against human HeLa-APL cells after 48 hrs by SRB assay; assay type: functional; method in brief: as §1
structure (smiles),measurement,setting,value
C/C=C1\NC(=O)[C@H](Cc2ccccc2)NC(=O)[C@@H](C(C)C)NC(=O)[C@@H]([C@H](C)CC)NC(=O)[C@H](NC(=O)[C@H](NC(=O)[C@H](CCCN)NC(=O)[C@H]2CCCN2C(=O)[C@H](NC(=O)[C@@H](NC(=O)[C@@H](NC(=O)[C@H](NC(=O)C(F)(F)C(F)(F)C(F)(F)C(F)(F)C(F)(F)C(F)(F)F)C(C)C)[C@@H](C)O)C(C)C)C(C)C)[C@H](C)CC)[C@H](C)OC(=O)[C@H](C(C)C)NC1=O,GI50,[1],286 nM
same,TGI,[1],289 nM
same,CC50,[1],290 nM
same,GI50,[2],1160 nM
same,TGI,[2],1180 nM
same,CC50,[2],798 nM
same,GI50,[3],814 nM
same,GI50,[3]; read-out: GI50,697 nM
same,CC50,[3],1040 nM
same,GI50,[4],758 nM
same,TGI,[4],757 nM
same,CC50,[4],753 nM
same,GI50,[5],961 nM
same,TGI,[5],947 nM
same,CC50,[5],931 nM
same,TGI,[6],453 nM
same,GI50,[6],291 nM
same,CC50,[6],578 nM
same,GI50,[7],830 nM
same,TGI,[7],1010 nM
same,CC50,[7],1220 nM
same,GI50,[8],614 nM
same,GI50,[8]; read-out: GI50,534 nM
same,CC50,[8],708 nM
same,GI50,[9],584 nM
same,GI50,[9]; read-out: GI50,854 nM
same,CC50,[9],459 nM
same,GI50,[10],745 nM
same,LC50,[10],865 nM
same,GI50,[10]; read-out: GI50,636 nM
same,GI50,[11],2320 nM
same,TGI,[11],3460 nM
same,CC50,[11],2000 nM
same,GI50,[12],513 nM
same,TGI,[12],520 nM
same,CC50,[12],563 nM
same,GI50,[13],765 nM
same,GI50,[13]; read-out: GI50,734 nM
same,CC50,[13],794 nM
same,GI50,[14],596 nM
same,LC50 (concentration giving 50% net cell kill),[14],1200 nM
same,TGI,[14],888 nM
C/C=C1\NC(=O)[C@H](Cc2ccccc2)NC(=O)[C@@H](C(C)C)NC(=O)[C@@H]([C@H](C)CC)NC(=O)[C@H](NC(=O)[C@H](NC(=O)[C@H](CCCN)NC(=O)[C@H]2CCCN2C(=O)[C@H](NC(=O)[C@@H](NC(=O)[C@@H](NC(=O)[C@H](NC(=O)CCCC(C)C)C(C)C)C(C)C)C(C)C)C(C)C)[C@H](C)CC)[C@H](C)OC(=O)[C@H](C(C)C)NC1=O,CC50,[1],28 nM
same,GI50,[2],276 nM
same,TGI,[2],270 nM
same,CC50,[2],264 nM
same,GI50,[3],248 nM
same,GI50,[3]; read-out: GI50,257 nM
same,CC50,[3],64.8 nM
same,GI50,[4],334 nM
same,TGI,[4],530 nM
same,CC50,[4],733 nM
same,GI50,[5],134 nM
same,TGI,[5],124 nM
same,CC50,[5],116 nM
same,TGI,[6],153 nM
same,GI50,[6],166 nM
same,CC50,[6],75.8 nM
same,GI50,[7],718 nM
same,TGI,[7],899 nM
same,CC50,[7],1100 nM
same,GI50,[8],149 nM
same,GI50,[8]; read-out: GI50,175 nM
same,CC50,[8],127 nM
same,GI50,[9],118 nM
same,GI50,[9]; read-out: GI50,183 nM
same,CC50,[9],55.9 nM
same,GI50,[10],445 nM
same,LC50,[10],640 nM
same,GI50,[10]; read-out: GI50,258 nM
same,GI50,[11],1120 nM
same,TGI,[11],1260 nM
same,CC50,[11],1420 nM
same,GI50,[12],300 nM
same,TGI,[12],311 nM
same,CC50,[12],322 nM
same,TGI,[13],178 nM
same,GI50,[13]; read-out: GI50,209 nM
same,CC50,[13],151 nM
same,GI50,[14],324 nM
same,LC50 (concentration giving 50% net cell kill),[14],730 nM
same,TGI,[14],467 nM
C/C=C1\NC(=O)[C@H](Cc2ccccc2)NC(=O)[C@@H](C(C)C)NC(=O)[C@@H]([C@H](C)CC)NC(=O)[C@H](NC(=O)[C@H](NC(=O)[C@H](CCCN)NC(=O)[C@H]2CCCN2C(=O)[C@H](NC(=O)[C@@H](NC(=O)[C@@H](NC(=O)[C@H](NC(=O)CC[C@@H](C)CC)C(C)C)[C@@H](C)OC(=O)C(F)(F)F)C(C)C)C(C)C)[C@H](C)CC)[C@H](C)OC(=O)[C@H](C(C)C)NC1=O,GI50,[1],189 nM
same,TGI,[1],222 nM
same,CC50,[1],1400 nM
same,GI50,[2],212 nM
same,TGI,[2],257 nM
same,CC50,[2],310 nM
same,GI50,[3],191 nM
same,GI50,[3]; read-out: GI50,231 nM
same,CC50,[3],468 nM
same,GI50,[4],610 nM
same,TGI,[4],1020 nM
same,CC50,[4],1400 nM
same,GI50,[5],294 nM
same,TGI,[5],553 nM
same,CC50,[5],818 nM
same,TGI,[6],218 nM
same,GI50,[6],203 nM
same,CC50,[6],141 nM
same,CC50,[7],181 nM
same,GI50,[8],752 nM
same,GI50,[8]; read-out: GI50,617 nM
same,CC50,[8],914 nM
same,GI50,[9],345 nM
same,GI50,[9]; read-out: GI50,287 nM
same,CC50,[9],508 nM
same,GI50,[10],882 nM
same,LC50,[10],101 nM
same,GI50,[10]; read-out: GI50,7700 nM
same,GI50,[11],1430 nM
same,TGI,[11],1660 nM
same,CC50,[11],1660 nM
same,GI50,[12],241 nM
same,TGI,[12],257 nM
same,CC50,[12],271 nM
same,GI50,[13],772 nM
same,GI50,[13]; read-out: GI50,716 nM
same,CC50,[13],839 nM
same,GI50,[14],499 nM
same,LC50 (concentration giving 50% net cell kill),[14],892 nM
same,TGI,[14],745 nM
